Several values for one entry are separate records, joined by “and”; a condition that tells them apart may be missing. Identical values can stand only once.
Key:
[1] = test system: stearoyl-CoA desaturase 1 (SCD1); assay: Hepatic Scd1 mRNA; format: in vivo, mouse; conditions: for mRNA levels of Scd1 in liver: qPCR, vs control mice
Method in brief: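 C57BL/6J mice (n = 6; n = 4 in SCD1-inhibitor study) gavaged with test compound 100 mg/kg every 24 h ×3, vehicle 0.5% CMC-Na. Where used, SCD1 inhibitor (DMSO/Tween 80/saline 1:2:97) was given i.p. twice daily, 10 mg/kg/day, starting before first dose. Liver flash-frozen. Western: RIPA/PMSF lysate, 10 μg protein, 10% SDS-PAGE, PVDF, ECL detection. mRNA by qRT-PCR.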

C57BL/6J mice [2] = assay: Experiment 4: SCD1 suppression by A939572 with 1′-hydroxyelemicin in mice; format: in vivo, mouse; conditions: A939572 10 mg/kg/day i.p. + 100 mg/kg 1′-hydroxyelemicin
C57BL/6J mice [3] = assay: Experiment 6: elemicin versus 1′-hydroxyelemicin toxicity at the same dose; format: in vivo, mouse
[4] = mouse, in vivo, 100 mg/kg
[5] = test system: CYPs in pooled mouse liver microsomes (MLMs); assay: Chemical inhibition of 1′-hydroxyelemicin formation in liver microsomes; format: in vitro ADME; conditions: 50 μM elemicin, MLMs 0.5 mg/mL, 40 min
C57BL/6J mice [6] = assay: Experiment 5: alpha-naphthoflavone with elemicin in mice; format: in vivo, mouse; conditions: alpha-naphthoflavone 80 mg/kg/day i.p. + elemicin 500 mg/kg oral for 7 days
C57BL/6J mice [7] = assay: Experiment 3: high-oleic acid diet with 1′-hydroxyelemicin in mice; format: in vivo, mouse; conditions: high-oleic acid diet + 100 mg/kg 1′-hydroxyelemicin 3 days
human recombinant CYP2A6 = target: T1, human recombinant CYP2A6 (Homo sapiens, UniProt P11509); assay: Kinetics of elemicin 1′-hydroxylation by recombinant CYP2A6; format: in vitro ADME
T1 sequence (P11509 1-494): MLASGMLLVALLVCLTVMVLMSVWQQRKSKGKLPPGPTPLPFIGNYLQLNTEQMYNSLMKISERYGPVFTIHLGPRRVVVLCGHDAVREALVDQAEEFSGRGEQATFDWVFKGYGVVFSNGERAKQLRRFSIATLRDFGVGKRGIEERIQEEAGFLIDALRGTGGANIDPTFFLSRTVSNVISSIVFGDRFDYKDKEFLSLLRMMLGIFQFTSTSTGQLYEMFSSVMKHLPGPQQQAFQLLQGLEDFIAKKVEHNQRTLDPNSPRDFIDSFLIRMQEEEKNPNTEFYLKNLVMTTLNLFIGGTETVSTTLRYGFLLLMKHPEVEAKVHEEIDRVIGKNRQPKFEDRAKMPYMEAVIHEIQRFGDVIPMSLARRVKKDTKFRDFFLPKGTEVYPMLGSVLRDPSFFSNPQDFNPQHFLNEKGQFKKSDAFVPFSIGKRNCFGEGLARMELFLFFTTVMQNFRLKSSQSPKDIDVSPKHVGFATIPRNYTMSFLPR

C57BL/6J mice [8] = assay: Experiment 1: toxicity of elemicin in mice, 3 weeks; format: in vivo, mouse
human recombinant CYP1A1 = target: T2, human recombinant CYP1A1 (Homo sapiens, UniProt P04798); assay: Kinetics of elemicin 1′-hydroxylation by recombinant CYP1A1; format: in vitro ADME
T2 sequence (P04798 1-512): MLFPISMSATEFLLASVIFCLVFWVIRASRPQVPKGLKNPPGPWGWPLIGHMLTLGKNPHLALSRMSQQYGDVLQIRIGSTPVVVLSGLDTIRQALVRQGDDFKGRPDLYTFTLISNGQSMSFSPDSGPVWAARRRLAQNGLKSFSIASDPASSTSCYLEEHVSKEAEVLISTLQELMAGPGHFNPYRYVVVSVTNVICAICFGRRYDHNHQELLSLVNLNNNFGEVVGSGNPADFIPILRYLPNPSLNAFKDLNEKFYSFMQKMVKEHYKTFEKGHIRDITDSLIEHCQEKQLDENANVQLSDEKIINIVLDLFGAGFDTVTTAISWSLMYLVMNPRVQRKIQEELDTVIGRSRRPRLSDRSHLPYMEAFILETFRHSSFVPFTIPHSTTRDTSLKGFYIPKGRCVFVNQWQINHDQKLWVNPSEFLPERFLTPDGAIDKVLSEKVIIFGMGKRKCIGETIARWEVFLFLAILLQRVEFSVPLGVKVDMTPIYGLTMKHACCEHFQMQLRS

[9] = substrate: C=CCc1cc(OC)c(OC)c(OC)c1; assay: Kinetics of elemicin 1′-hydroxylation by recombinant CYP1A2; format: in vitro ADME, human; conditions: other: 1′-hydroxyelemicin formation from elemicin, mean ± SD
[10] = substrate: C=CCc1cc(OC)c(OC)c(OC)c1; assay: Kinetics of elemicin 1′-hydroxylation by recombinant CYP1A1; format: in vitro ADME, human; conditions: other: 1′-hydroxyelemicin formation from elemicin, mean ± SD
[11] = substrate: C=CCc1cc(OC)c(OC)c(OC)c1; assay: Kinetics of elemicin 1′-hydroxylation by recombinant CYP2A6; format: in vitro ADME, human; conditions: other: 1′-hydroxyelemicin formation from elemicin, mean ± SD
[12] = substrate: C=CCc1cc(OC)c(OC)c(OC)c1; assay: Kinetics of elemicin 1′-hydroxylation by recombinant CYP2C19; format: in vitro ADME, human; conditions: other: 1′-hydroxyelemicin formation from elemicin, mean ± SD
[13] = 1′-hydroxyelemicin 100 mg/kg oral, 3 days
[14] = elemicin 500 mg/kg oral, 3 weeks
[15] = 500 mg/kg oral every 24 h for 3 weeks, vs control group
[16] = 500 mg/kg oral, 3 weeks, vs control group

CNC(=O)c1cccc(NC(=O)N2CCC(Oc3ccccc3Cl)CC2)c1 [A939572]
SCD1 expression in liver (Western blot) ([1]; A939572 10 mg/kg/day i.p. + 100 mg/kg 1′-hydroxyelemicin, A + E′ group): significantly decreased
levels of monounsaturated-LPCs in plasma (C57BL/6J mice [2]; A + E′ group): further decreased
TG levels in plasma (C57BL/6J mice [2]; A + E′ vs E′ group): markedly elevated
ratio of unsaturated-LPCs to saturated-LPCs (C57BL/6J mice [2]; A + E′ vs E′ group): significantly reduced

C=CC(O)c1cc(OC)c(OC)c(OC)c1 (stereo not shown) [1′-hydroxyelemicin]
SCD1 protein in liver (Western blot) [1, 13]: decreased
mRNA levels of Scd1 in liver [1, 13]: clearly decreased
liver index compared with the same dose of elemicin (C57BL/6J mice [3]; mouse, in vivo): higher
GSH adduct in urine [4]: observed in the urine

CC(=O)N1CCN(c2ccc(OCC3COC(Cn4ccnc4)(c4ccc(Cl)cc4Cl)O3)cc2)CC1 (stereo not shown) [ketoconazole]
inhibitory effect against 1′-hydroxyelemicin generation ([5]; inhibitor 10 μM (CYP3A4)): relative higher inhibitory effects

O=c1cc(-c2ccccc2)oc2c1ccc1ccccc12 [α-naphthoflavone]
elemicin-induced hepatomegaly (C57BL/6J mice [6]): significantly alleviate
inhibitory effect against 1′-hydroxyelemicin generation ([5]; inhibitor 1 μM (CYP1A1/2)): relative higher inhibitory effects

CCCCCCCC/C=C\CCCCCCCC(=O)O [oleic acid]
16:1-LPC, 18:1-LPC and 18:2-LPC levels in plasma (C57BL/6J mice [7]): ameliorated the decrease
ratios of 18:1-LPC to 18:0-LPC and 16:1-LPC to 16:0-LPC in plasma (C57BL/6J mice [7]): increased to normal level
hepatic TG content (C57BL/6J mice [7]; vs control mice): still higher than that of control mice
liver size (C57BL/6J mice [7]; vs control mice): still higher than that of control mice

C=CCc1cc(OC)c(OC)c(OC)c1 [elemicin, 3,4,5-trimethoxyallylbenzene]
Vmax (human recombinant CYP2A6; 1′-hydroxyelemicin formation from elemicin, mean ± SD): 0.524 ± 0.110 nmol min^−1 nmol P450^−1
in vitro catalytic efficiency (human recombinant CYP2A6; Vmax/Km × 1000 μL): 0.520 μL min^−1 nmol P450^−1
SCD1 protein in liver (Western blot) [1, 14]: decreased
mRNA levels of Scd1 in liver [1, 14]: clearly decreased
hepatomegaly (C57BL/6J mice [3]; 100 mg/kg for 3 days, mice): did not result in hepatomegaly
histopathological analysis of hepatic tissue (C57BL/6J mice [8]; 500 mg/kg oral every 24 h for 3 weeks, H&E): cytoplasmic pale staining, hepatocyte swelling and the cytoplasm seemed abnormal around the central vein
TG levels in liver (C57BL/6J mice [8]; [15]): significantly elevated
TG levels in plasma (C57BL/6J mice [8]; [15]): significantly elevated
liver weights (hepatic index) (C57BL/6J mice [8]; [15]): increased
serum ALT (C57BL/6J mice [8]; [15]): no significant changes
total plasma GSH and GSSG (C57BL/6J mice [8]; [15]): reduced
ratios of 18:1-LPC to 18:0-LPC and 16:1-LPC to 16:0-LPC in plasma (C57BL/6J mice [8]; [16]): dramatically reduced
saturated LPC (18:0-LPC) in plasma (C57BL/6J mice [8]; [16]): significantly increased
unsaturated LPCs (18:1-, 18:2-, 16:1-, 20:4-LPC) in plasma (C57BL/6J mice [8]; [16]): obviously reduced
Vmax (human recombinant CYP1A1): 1.80 ± 0.045 nmol ● min^−1 nmol ● CYP^−1
in vitro catalytic efficiency (human recombinant CYP1A1; Vmax/Km × 1000 μL): 140.062 μL min^−1 nmol P450^−1

B1: human recombinant CYP1A2 (Homo sapiens) (protein)
chain: MALSQSVPFSATELLLASAIFCLVFWVLKGLRPRVPKGLKSPPEPWGWPLLGHVLTLGKNPHLALSRMSQRYGDVLQIRIGSTPVLVLSRLDTIRQALVRQGDDFKGRPDLYTSTLITDGQSLTFSTDSGPVWAARRRLAQNALNTFSIASDPASSSSCYLEEHVSKEAKALISRLQELMAGPGHFDPYNQVVVSVANVIGAMCFGQHFPESSDEMLSLVKNTHEFVETASSGNPLDFFPILRYLPNPALQRFKAFNQRFLWFLQKTVQEHYQDFDKNSVRDITGALFKHSKKGPRASGNLIPQEKIVNLVNDIFGAGFDTVTTAISWSLMYLVTKPEIQRKIQKELDTVIGRERRPRLSDRPQLPYLEAFILETFRHSSFLPFTIPHSTTRDTTLNGFYIPKKCCVFVNQWQVNHDPELWEDPSEFRPERFLTADGTAINKPLSEKMMLFGMGKRRCIGEVLAKWEIFLFLAILLQQLEFSVPPGVKVDLTPIYGLTMKHARCEHVQARLRFSIN
Km [9]: 15.850 ± 3.067 µM
kcat [9]: 0.0067 ± 0.00035 s⁻¹
kcat/Km [9]: 423 M⁻¹ s⁻¹

B2: human recombinant CYP1A1 (Homo sapiens) (protein)
chain: MLFPISMSATEFLLASVIFCLVFWVIRASRPQVPKGLKNPPGPWGWPLIGHMLTLGKNPHLALSRMSQQYGDVLQIRIGSTPVVVLSGLDTIRQALVRQGDDFKGRPDLYTFTLISNGQSMSFSPDSGPVWAARRRLAQNGLKSFSIASDPASSTSCYLEEHVSKEAEVLISTLQELMAGPGHFNPYRYVVVSVTNVICAICFGRRYDHNHQELLSLVNLNNNFGEVVGSGNPADFIPILRYLPNPSLNAFKDLNEKFYSFMQKMVKEHYKTFEKGHIRDITDSLIEHCQEKQLDENANVQLSDEKIINIVLDLFGAGFDTVTTAISWSLMYLVMNPRVQRKIQEELDTVIGRSRRPRLSDRSHLPYMEAFILETFRHSSFVPFTIPHSTTRDTSLKGFYIPKGRCVFVNQWQINHDQKLWVNPSEFLPERFLTPDGAIDKVLSEKVIIFGMGKRKCIGETIARWEVFLFLAILLQRVEFSVPLGVKVDMTPIYGLTMKHACCEHFQMQLRS
Km [10]: 12.9 ± 1.26 µM and 12.880 ± 1.265 µM
kcat/Km [10]: 140 μL min^−1 nmol CYP^−1

B3: human recombinant CYP2A6 (Homo sapiens) (protein)
chain: MLASGMLLVALLVCLTVMVLMSVWQQRKSKGKLPPGPTPLPFIGNYLQLNTEQMYNSLMKISERYGPVFTIHLGPRRVVVLCGHDAVREALVDQAEEFSGRGEQATFDWVFKGYGVVFSNGERAKQLRRFSIATLRDFGVGKRGIEERIQEEAGFLIDALRGTGGANIDPTFFLSRTVSNVISSIVFGDRFDYKDKEFLSLLRMMLGIFQFTSTSTGQLYEMFSSVMKHLPGPQQQAFQLLQGLEDFIAKKVEHNQRTLDPNSPRDFIDSFLIRMQEEEKNPNTEFYLKNLVMTTLNLFIGGTETVSTTLRYGFLLLMKHPEVEAKVHEEIDRVIGKNRQPKFEDRAKMPYMEAVIHEIQRFGDVIPMSLARRVKKDTKFRDFFLPKGTEVYPMLGSVLRDPSFFSNPQDFNPQHFLNEKGQFKKSDAFVPFSIGKRNCFGEGLARMELFLFFTTVMQNFRLKSSQSPKDIDVSPKHVGFATIPRNYTMSFLPR
Km [11]: 1007.000 ± 293.000 µM

B4: human recombinant CYP2C19 (Homo sapiens) (protein)
chain: MDPFVVLVLCLSCLLLLSIWRQSSGRGKLPPGPTPLPVIGNILQIDIKDVSKSLTNLSKIYGPVFTLYFGLERMVVLHGYEVVKEALIDLGEEFSGRGHFPLAERANRGFGIVFSNGKRWKEIRRFSLMTLRNFGMGKRSIEDRVQEEARCLVEELRKTKASPCDPTFILGCAPCNVICSIIFQKRFDYKDQQFLNLMEKLNENIRIVSTPWIQICNNFPTIIDYFPGTHNKLLKNLAFMESDILEKVKEHQESMDINNPRDFIDCFLIKMEKEKQNQQSEFTIENLVITAADLLGAGTETTSTTLRYALLLLLKHPEVTAKVQEEIERVIGRNRSPCMQDRGHMPYTDAVVHEVQRYIDLIPTSLPHAVTCDVKFRNYLIPKGTTILTSLTSVLHDNKEFPNPEMFDPRHFLDEGGNFKKSNYFMPFSAGKRICVGEGLARMELFLFLTFILQNFNLKSLIDPKDLDTTPVVNGFASVPPFYQLCFIPV
Km [12]: 43.430 ± 3.613 µM
kcat [12]: 0.00792 ± 0.0002 s⁻¹
kcat/Km [12]: 182 M⁻¹ s⁻¹
